Our source for the k obs and IC50 values is ChEMBL document CHEMBL1130017, “Rationally designed inhibitors of inosine monophosphate dehydrogenase” (J Med Chem, 1997).

In experiment [1] the target is T1, Inosine-5'-monophosphate dehydrogenase 2 (Homo sapiens, UniProt P12268). The experiment can be described thus: First order rate constant for inactivation of human Inosine-5'-monophosphate dehydrogenase 2. The essentials: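 Human type II IMPDH (2 µM) incubated at 23 °C with 20 µM compound (10-fold excess) in 0.1 M potassium phosphate pH 7.9, 0.5 M KCl, 3 mM EDTA, 10 mM DTT and 100 µg/mL BSA. Aliquots taken over time are assayed with 200 µM IMP and 400 µM NAD (8× Km). k_inact comes from a nonlinear first-order fit of remaining activity versus incubation time.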

Experiment [2] addresses T1, Inosine-5'-monophosphate dehydrogenase 2. Briefly: Concentration required for 50% inhibition of human Inosine-5'-monophosphate dehydrogenase 2 using Spectrophotometric assay. The essentials:
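Human type II IMPDH, 25 nM final, added to start the reaction. Mix holds 50 µM IMP, 100 µM NAD and varying inhibitor in 0.1 M potassium phosphate pH 7.4, 0.1 M KCl, 3 mM EDTA, 1 mM DTT and 100 µg/mL BSA. NADH formation is followed by absorbance at 340 nm in 1 cm cells. Fractional activity relative to the uninhibited rate is taken against inhibitor concentration.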

Turning to `C=Cc1nc(O)c2ncn(C3O[C@@H](COP(=O)(O)O)[C@H](O)[C@@H]3O)c2n1` (stereo partly drawn), the k obs in experiment [1] was 0.0144 s⁻¹. One may read the IC50 as the midpoint of a concentration-inhibition curve. Read a high IC50 as lower potency. On to `O=P(O)(O)OC[C@@H]1OC(n2cnc3c(O)nc(C(O)O)nc32)[C@@H](O)[C@H]1O` (stereo partly drawn), for which the IC50 in experiment [2] is 0.44 µM.

Regarding `O=P(O)(O)OC[C@@H]1OC(n2cnc3c(O)nc(C(F)(F)F)nc32)[C@@H](O)[C@H]1O` (stereo partly drawn), the IC50 in experiment [2] is over 1000 µM.

In the case of `O=c1[nH]c(CCl)nc2c1ncn2C1O[C@@H](COP(=O)(O)O)[C@H](O)[C@@H]1O` (stereo partly drawn), the IC50 in experiment [2] is 1.32 µM.

In experiment [2], `O=P(O)(O)OC[C@@H]1OC(n2cnc3c(O)nc(/C=C/c4ccccc4)nc32)[C@@H](O)[C@H]1O` (stereo partly drawn) returned an IC50 of 37 µM. On the same count and under the same terms, with `O=c1[nH]c(CF)nc2c1ncn2C1O[C@@H](COP(=O)(O)O)[C@H](O)[C@@H]1O` (stereo partly drawn) the figure was 1.2 µM.

In experiment [1], `O=P(O)(O)OC[C@@H]1OC(n2cnc3c(O)nc(CF)nc32)[C@@H](O)[C@H]1O` (stereo partly drawn) came in with a k obs of 0.0164 s⁻¹. In experiment [2], `O=c1[nH]c(CO)nc2c1ncn2C1O[C@@H](COP(=O)(O)O)[C@H](O)[C@@H]1O` (stereo partly drawn) yielded an IC50 of 132 µM. Still for that read-out and setting: with `Cc1nc(O)c2ncn(C3O[C@@H](COP(=O)(O)O)[C@H](O)[C@@H]3O)c2n1` (stereo partly drawn) the figure was over 1000 µM. Still for that read-out and setting: next, `O=P(O)(O)OC[C@@H]1OC(n2cnc3c(O)nc(CCc4ccccc4)nc32)[C@@H](O)[C@H]1O` (stereo partly drawn): 460 µM. The compound `O=P(O)(O)OC[C@@H]1OC(n2cnc3c(O)nc(CCl)nc32)[C@@H](O)[C@H]1O` (stereo partly drawn) registered a k obs in experiment [1] of 0.0528 s⁻¹.

In experiment [2], `O=P(O)(O)OC[C@@H]1OC(n2cnc3c(O)nc(C(F)F)nc32)[C@@H](O)[C@H]1O` (stereo partly drawn) gave an IC50 of over 1000 µM. On the same count and under the same terms, next, `C=Cc1nc2c(ncn2C2O[C@@H](COP(=O)(O)O)[C@H](O)[C@@H]2O)c(=O)[nH]1` (stereo partly drawn): 1 µM.
